Data reported in ChEMBL document CHEMBL3865824, “New (E)-1-alkyl-1H-benzo[d]imidazol-2-yl)methylene)indolin-2-ones: Synthesis, in vitro cytotoxicity evaluation and apoptosis inducing studies” (Eur J Med Chem, 2016).

Legend:
[1] = Cytotoxicity against human A549 cells assessed as reduction in cell viability after 48 hrs by MTT assay; format: functional, cell-based; details: A549, 48 h
Method in brief: (§1)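 Cells grown in DMEM or MEM with 10% FBS at 37 °C, 5% CO2. Seeded at 1×10^4 cells/well, incubated 48 h, then exposed to compound for 48 h with vehicle control. MTT (5 mg/mL stock) added for 4 h; formazan dissolved in DMSO, absorbance read at 570 nm. Preliminary screen at 50 µM. Compounds giving >50% inhibition were tested for dose-response curves; IC50 derived by linear regression of % inhibition versus concentration. Mean of three independent experiments in triplicate.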

[2] = Selectivity ratio of IC50 for human MCF10A cells to IC50 for human PC3 cells; format: ADME, cell-based, MCF-10A; details: MCF10A cells versus PC3 cells, read-out: Ratio IC50
[3] = Cytotoxicity against HGC cells assessed as growth inhibition at 50 uM after 48 hrs by MTT assay relative to control; format: functional; details: Homo sapiens, read-out: GI; method in brief: as §1
[4] = Cytotoxicity against human PC3 cells assessed as reduction in cell viability after 48 hrs by MTT assay; format: functional, cell-based; details: PC-3, 48 h; method in brief: as §1
[5] = Selectivity ratio of IC50 for human MCF10A cells to IC50 for human BT549 cells; format: ADME, cell-based, MCF-10A; details: MCF10A cells versus BT549 cells, read-out: Ratio IC50
[6] = Selectivity ratio of IC50 for human MCF10A cells to IC50 for human A549 cells; format: ADME, cell-based; details: MCF10A cells versus A549 cells, read-out: Ratio IC50
[7] = Cytotoxicity against HGC cells assessed as reduction in cell viability after 48 hrs by MTT assay; format: functional, cell-based; details: Homo sapiens; method in brief: as §1
[8] = Selectivity ratio of IC50 for human MCF10A cells to IC50 for […] cells; format: ADME, cell-based, MCF-10A; details: MCF10A cells versus 4TI cells, read-out: Ratio IC50
[9] = Cytotoxicity against human PC3 cells assessed as growth inhibition at 50 uM after 48 hrs by MTT assay relative to control; format: functional; details: PC-3, 48 h, read-out: GI; method in brief: as §1
[10] = Cytotoxicity against human MCF10A cells assessed as reduction in cell viability after 48 hrs by MTT assay; format: toxicity, cell-based, MCF-10A; method in brief: as §1
[11] = Cytotoxicity against human BT549 cells assessed as growth inhibition at 50 uM after 48 hrs by MTT assay relative to control; format: functional; details: BT-549, 48 h, read-out: GI; method in brief: as §1
[12] = Cytotoxicity against human MDA-MB-231 cells assessed as reduction in cell viability after 48 hrs by MTT assay; format: functional, cell-based; details: MDA-MB-231, 48 h; method in brief: as §1
[13] = Cytotoxicity against human DU145 cells assessed as reduction in cell viability after 48 hrs by MTT assay; format: functional, cell-based; details: DU-145, 48 h; method in brief: as §1
[14] = Cytotoxicity against human DU145 cells assessed as growth inhibition at 50 uM after 48 hrs by MTT assay relative to control; format: functional; details: DU-145, 48 h, read-out: GI; method in brief: as §1
[15] = Selectivity ratio of IC50 for human MCF10A cells to IC50 for human MCF7 cells; format: ADME, cell-based, MCF-10A; details: MCF10A cells versus MCF7 cells, read-out: Ratio IC50
[16] = Selectivity ratio of IC50 for human MCF10A cells to IC50 for human MDA-MB-231 cells; format: ADME, cell-based, MCF-10A; details: MCF10A cells versus MDA-MB-231 cells, read-out: Ratio IC50
[17] = Cytotoxicity against human BT549 cells assessed as reduction in cell viability after 48 hrs by MTT assay; format: functional, cell-based; details: BT-549, 48 h; method in brief: as §1
[18] = Cytotoxicity against human MDA-MB-231 cells assessed as growth inhibition at 50 uM after 48 hrs by MTT assay relative to control; format: functional; details: MDA-MB-231, 48 h, read-out: GI; method in brief: as §1
[19] = Cytotoxicity against human MCF7 cells assessed as growth inhibition at 50 uM after 48 hrs by MTT assay relative to control; format: functional; details: MCF7, 48 h, read-out: GI; method in brief: as §1
[20] = Cytotoxicity against human MCF7 cells assessed as reduction in cell viability after 48 hrs by MTT assay; format: functional, cell-based; details: MCF7, 48 h; method in brief: as §1
[21] = Cytotoxicity against […] cells assessed as reduction in cell viability after 48 hrs by MTT assay; format: functional, cell-based; details: 4T1, 48 h; method in brief: as §1
[22] = Cytotoxicity against […] cells assessed as growth inhibition at 50 uM after 48 hrs by MTT assay relative to control; format: functional; details: Mus musculus, 4T1, 48 h; read-out: GI; method in brief: as §1
[23] = Selectivity ratio of IC50 for human MCF10A cells to IC50 for human DU145 cells; format: ADME, cell-based, MCF-10A; details: MCF10A cells versus DU145 cells, read-out: Ratio IC50
[24] = Cytotoxicity against human A549 cells assessed as growth inhibition at 50 uM after 48 hrs by MTT assay relative to control; format: functional; details: A549, 48 h, read-out: GI; method in brief: as §1
[25] = Selectivity ratio of IC50 for human MCF10A cells to IC50 for HGC cells; format: ADME, cell-based, MCF-10A; details: MCF10A cells versus HGC cells, read-out: Ratio IC50
[26] = Cell cycle arrest in human MDA-MB-231 cells assessed as accumulation at S phase at 4 uM after 24 hrs by propidium iodide staining based FACS analysis (reference value: 24.6 %); format: functional
Method in brief: (§2)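 MDA-MB-231 at 1×10^6 cells/well treated with 1, 2 or 4 µM for 24 h, with a DMSO control. Cells harvested by trypsin, washed with PBS and fixed in 70% ethanol for 30 min at 4 °C. Stained 15 min at room temperature in the dark with PI buffer containing Triton X and DNase-free RNase A. Analysed by flow cytometry; G0/G1, S and G2/M fractions quantified.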

[27] = Cell cycle arrest in human MDA-MB-231 cells assessed as accumulation at G2/M phase at 4 uM after 24 hrs by propidium iodide staining based FACS analysis (reference value: 26 %); format: functional; method in brief: as §2
[28] = Cell cycle arrest in human MDA-MB-231 cells assessed as accumulation at G0/G1 phase at 4 uM after 24 hrs by propidium iodide staining based FACS analysis (reference value: 50.4 %); format: functional; method in brief: as §2

CC(C)n1c(/C=C2/C(=O)Nc3ccc(Cl)cc32)nc2ccccc21
IC50 [1]: 35.2 µM
selectivity ratio [2]: 2 to 3
inhibition of growth at 50 µM [3]: > 50%
IC50 [4]: 38.1 µM
selectivity ratio [5]: 2 to 3
selectivity ratio [6]: 2 to 3
IC50 [7]: 32.8 µM
selectivity ratio [8]: 2 to 3
inhibition of growth at 50 µM [9]: > 50%
IC50 at 48 h [10]: 68.8 µM
inhibition of growth at 50 µM [11]: > 50%
IC50 [12]: 25.1 µM
IC50 [13]: 36.4 µM
inhibition of growth at 50 µM [14]: > 50%
selectivity ratio [15]: 2 to 3
selectivity ratio [16]: 2 to 3
IC50 [17]: 35.1 µM
inhibition of growth at 50 µM [18]: > 50%
inhibition of growth at 50 µM [19]: > 50%
IC50 [20]: 24 µM
IC50 [21]: 35.7 µM
inhibition of growth at 50 µM [22]: > 50%
selectivity ratio [23]: 2 to 3
inhibition of growth at 50 µM [24]: > 50%
selectivity ratio [25]: 2 to 3

CCN(CC)CCNC(=O)c1c(C)[nH]c(/C=C2\C(=O)Nc3ccc(F)cc32)c1C [SUNITINIB]
IC50 [1]: 14.4 µM
Activity [26]: 18.3%
IC50 [12]: 7.44 µM
IC50 [13]: 16.4 µM
IC50 [17]: 15.5 µM
Activity [27]: 13.9%
IC50 [20]: 23.8 µM
Activity [28]: 67.6%
